Assay results taken from ChEMBL document CHEMBL3286157, “Polyketides from the cultured lichen mycobiont of a Vietnamese Pyrenula sp” (J Nat Prod, 2014).
pIC50: −log10 of the molar value. The source made the active and inactive calls. The calls are words filed in the database; no cut-off is given here.

Columns and labels:
[1] = target: DNA polymerase beta (Rattus norvegicus) (UniProt P06766); assay: Inhibition of rat recombinant DNA polymerase beta expressed in Escherichia coli JMpbeta5 cells assessed as incorporation of [3H]dTTP into poly(dA)/oligo(dT)18 DNA-template primer at 100 uM after 60 mins
Procedure, shortened: (§1)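 Single-concentration screen at 100 μM. Compound was dissolved in DMSO and sonicated 30 s. Enzyme (0.05 unit of calf thymus pol α or E. coli-expressed rat pol β) was preincubated 10 min at 0 °C in Tris-HCl pH 7.5/DTT/glycerol/EDTA. Reaction with poly(dA)/oligo(dT)18 and [3H]dTTP ran 60 min at 37 °C. Activity given as percent of no-inhibitor control.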

HCT-116 = assay: Cytotoxicity against human HCT116 cells assessed as inhibition of cell proliferation after 24 hrs by WST-1 assay; format: functional, cell-based; settings: HCT-116, 24 h
Procedure, shortened: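 HCT116 cells from ATCC, grown in McCoy's 5A with 10% FBS, penicillin and streptomycin at 37 °C under 5% CO2. Plated at 1 × 10^4 cells per well with compound at 10 and 100 μM for 24 h. Viability read by WST-1. IC50 given as mean ± SD of five independent experiments.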

DNA polymerase beta = DNA polymerase beta (Rattus norvegicus, UniProt P06766); assay: (§2) Inhibition of rat recombinant DNA polymerase beta expressed in Escherichia coli JMpbeta5 cells assessed as incorporation of [3H]dTTP into poly(dA)/oligo(dT)18 DNA-template primer after 60 mins
Procedure, shortened: (§3)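 Pol α from calf thymus, purified by immunoaffinity column. Rat pol β expressed in E. coli JMpβ5. Template-primer poly(dA)/oligo(dT)18 (A/T 2:1) with [3H]dTTP (43 Ci/mmol). Each enzyme (0.05 unit) was preincubated with compound for 10 min at 0 °C in 50 mM Tris-HCl pH 7.5 with 1 mM DTT, 50% glycerol and 0.1 mM EDTA. Reaction ran 60 min at 37 °C. Activity relative to no-inhibitor control; IC50 from dose-response curves.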

[2] = (§4) Inhibition of calf thymus DNA polymerase alpha assessed as incorporation of [3H]dTTP into poly(dA)/oligo(dT)18 DNA-template primer after 60 mins; set-up: species or system Bos taurus; procedure, shortened: as §3
Bos taurus [3] = species on record: Bos taurus; assay: Inhibition of calf thymus DNA polymerase alpha assessed as incorporation of [3H]dTTP into poly(dA)/oligo(dT)18 DNA-template primer at 100 uM after 60 mins; procedure, shortened: as §1
[4] = target: DNA polymerase beta (Rattus norvegicus) (UniProt P06766); assay: as §2; procedure, shortened: as §3
Bos taurus [5] = species on record: Bos taurus; assay: as §4; procedure, shortened: as §3

inhibition [1] | pIC50 (DNA polymerase beta) | pIC50 [2] | inhibition (Bos taurus [3]) | Compound | pIC50 (HCT-116) | inhibition [4] | inhibition (Bos taurus [5])
Active | < 4.00 | < 4.00 | Active | CC[C@@H](C)[C@H]1O[C@H](/C=C/C=C/C(=O)O)[C@@H](O)[C@@]2(O)[C@@H]3CC=C(C)C[C@H]3C=C(C)[C@H]2[C@]1(C)O | < 4.00 |  | 
Active | < 4.00 | < 4.00 | Active | CC1=CC[C@@H]2[C@H](C=C(C)[C@H]3[C@]4(C)OCC[C@@H](C)[C@H]4O[C@H](/C=C/C=C/C(=O)O)[C@@H](O)[C@@]23O)C1 | < 4.00 |  | 
Active | 4.42 | 4.33 | Active | CC1=CC[C@H]2[C@@H]3[C@H](O)[C@@H](/C=C/C=C/C(=O)O)O[C@@H]4[C@H](C)CCO[C@@]4(C)[C@@H]3C(C)=C[C@@H]2C1 | 4.13 |  | 

Further lines, the compound ahead of its results:

Compound | inhibition [1] | pIC50 (DNA polymerase beta) | pIC50 [2] | inhibition (Bos taurus [3]) | pIC50 (HCT-116) | inhibition [4] | inhibition (Bos taurus [5])
CC[C@@H](C)[C@H]1O[C@]1(C)[C@@H]1C(C)=C[C@@H]2CC(C)=CC[C@H]2[C@@H]1/C=C/C=C/C=C/C(=O)O | Active | 5.02 | 5.09 | Active | 5.19 | Dose-dependent effect | Dose-dependent effect
C=C1[C@@H]([C@H](C)CC)O[C@H](/C=C/C=C/C(=O)O)[C@@H](O)[C@H]2[C@@H]3CC=C(C)C[C@H]3C=C(C)[C@@]12O | Active | < 4.00 | < 4.00 | Active | < 4.00 |  | 
C=C1[C@@H]2C(C)=C[C@@H]3CC(C)=CC[C@H]3[C@@H]2[C@H](O)[C@@H](/C=C/C=C/C(=O)O)O[C@@H]1[C@H](C)CC | Active | 4.71 | 4.76 | Active | 4.58 | Dose-dependent effect | Dose-dependent effect
Cc1cn([C@H]2CC[C@@H](COP(=O)(O)OP(=O)(O)OP(=O)(O)O)O2)c(=O)[nH]c1=O |  | 4.51 | < 4.00 |  | < 4.00 |  | 
C[C@@]1(CO)[C@H](O)CC[C@@]2(C)[C@H]1CC[C@H]1C[C@@H]3C[C@@]12CC[C@]3(O)CO [APHIDICOLIN] |  | < 4.00 | 4.71 |  | 5.05 |  | 
